Reference: ChEMBL document CHEMBL5696442, “Discovery of type II inhibitors of TGFβ-activated kinase 1 (TAK1) and mitogen-activated protein kinase kinase kinase kinase 2 (MAP4K2)” (J Med Chem, 2015)

Assays:
[1] = biological target: Cyclin-dependent kinase 9 (Homo sapiens) (UniProt P50750); test: Inhibition of CDK9 Lys2 labeling site in human A-375 cells at 0.05 uM by KiNativ Profiling analysis relative to control; format: cell-based
[2] = biological target: Serine/threonine-protein kinase tousled-like 2 (Homo sapiens) (UniProt Q86UE8); test: Inhibition of TLK2 Lys1 labeling site in human A-375 cells at 0.05 uM by KiNativ Profiling analysis relative to control; format: cell-based
[3] = biological target: 3-phosphoinositide-dependent protein kinase 1 (Homo sapiens) (UniProt O15530); test: Inhibition of PDK1 Protein Kinase Domain in human A-375 cells at 0.5 uM by KiNativ Profiling analysis relative to control
Ephrin type-B receptor 4 = Ephrin type-B receptor 4 (Homo sapiens, UniProt P54760); test: Inhibition of EphB4 (unknown origin) ACT labeling site by KiNativ Profiling analysis
[4] = biological target: Serine/threonine-protein kinase Chk2 (Homo sapiens) (UniProt O96017); test: Inhibition of CHK2 Lys1 labeling site in human A-375 cells at 5 uM by KiNativ Profiling analysis relative to control; format: cell-based
Procedure, shortened: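 Live A375 melanoma cells were treated with compound at 5 or 0.5 μM. The cells were then lysed, and the lysates were labeled with a lysine-reactive ATP or ADP-biotin acyl probe (KiNativ). Inhibition is the compound's protection of each kinase labeling-site peptide from probe labeling, relative to untreated control.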

[5] = biological target: Diacylglycerol kinase alpha (Homo sapiens) (UniProt P23743); test: Inhibition of DGKA ATP labeling site harbouring in human A-375 cells at 0.5 uM by KiNativ Profiling analysis relative to control; format: cell-based
Procedure, shortened: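 Live A375 melanoma cells were treated with compound at 0.5 or 5 μM, then lysed. Lysates were labeled with a lysine-reactive ATP or ADP-biotin probe. The read-out was protection of each kinase probe-labeling site from labeling, relative to control.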

[6] = biological target: T1, Dual specificity mitogen-activated protein kinase kinase 5 (Homo sapiens) (UniProt Q13163); test: Inhibition of MAP2K5 Lys2 labeling site in human A-375 cells at 0.05 uM by KiNativ Profiling analysis relative to control; format: cell-based
T1 sequence (whole entry): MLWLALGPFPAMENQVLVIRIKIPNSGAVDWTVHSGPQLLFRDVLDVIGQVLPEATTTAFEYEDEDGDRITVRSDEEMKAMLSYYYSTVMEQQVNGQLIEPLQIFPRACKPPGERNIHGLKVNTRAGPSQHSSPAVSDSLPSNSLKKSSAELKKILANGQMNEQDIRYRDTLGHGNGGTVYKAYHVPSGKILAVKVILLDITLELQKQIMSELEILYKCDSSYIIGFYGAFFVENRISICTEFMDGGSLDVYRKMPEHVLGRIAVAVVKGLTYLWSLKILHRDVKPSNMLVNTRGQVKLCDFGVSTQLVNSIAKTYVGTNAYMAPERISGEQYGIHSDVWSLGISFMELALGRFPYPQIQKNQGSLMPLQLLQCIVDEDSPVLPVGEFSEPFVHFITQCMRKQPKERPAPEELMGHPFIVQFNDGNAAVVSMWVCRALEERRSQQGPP

[7] = biological target: Serine/threonine-protein kinase Nek7 (Homo sapiens) (UniProt Q8TDX7); test: Inhibition of NEK7 Lys2 labeling site in human A-375 cells at 0.5 uM by KiNativ Profiling analysis relative to control; format: cell-based
[8] = biological target: Serine/threonine-protein kinase WNK1 (Homo sapiens) (UniProt Q9H4A3); test: Inhibition of Wnk1 Lys2 labeling site in human A-375 cells at 0.05 uM by KiNativ Profiling analysis relative to control; format: cell-based
[9] = biological target: Serine/threonine-protein kinase 38-like (Homo sapiens) (UniProt Q9Y2H1); test: Inhibition of NDR2 Lys1 labeling site harbouring DTGHIYAMKILR in human A-375 cells at 0.05 uM by KiNativ Profiling analysis relative to control; format: cell-based
[10] = biological target: Mitogen-activated protein kinase 8 (Homo sapiens, UniProt P45983); test: Inhibition of JNK1 Lys2 labeling site in human A-375 cells at 5 uM by KiNativ Profiling analysis relative to control; format: cell-based
[11] = biological target: T2, Mitogen-activated protein kinase kinase kinase 7 (Homo sapiens) (UniProt O43318); test: Inhibition of TAK1 Lys2 labeling site in human A-375 cells at 0.05 uM by KiNativ Profiling analysis relative to control; format: cell-based
T2 sequence (whole entry): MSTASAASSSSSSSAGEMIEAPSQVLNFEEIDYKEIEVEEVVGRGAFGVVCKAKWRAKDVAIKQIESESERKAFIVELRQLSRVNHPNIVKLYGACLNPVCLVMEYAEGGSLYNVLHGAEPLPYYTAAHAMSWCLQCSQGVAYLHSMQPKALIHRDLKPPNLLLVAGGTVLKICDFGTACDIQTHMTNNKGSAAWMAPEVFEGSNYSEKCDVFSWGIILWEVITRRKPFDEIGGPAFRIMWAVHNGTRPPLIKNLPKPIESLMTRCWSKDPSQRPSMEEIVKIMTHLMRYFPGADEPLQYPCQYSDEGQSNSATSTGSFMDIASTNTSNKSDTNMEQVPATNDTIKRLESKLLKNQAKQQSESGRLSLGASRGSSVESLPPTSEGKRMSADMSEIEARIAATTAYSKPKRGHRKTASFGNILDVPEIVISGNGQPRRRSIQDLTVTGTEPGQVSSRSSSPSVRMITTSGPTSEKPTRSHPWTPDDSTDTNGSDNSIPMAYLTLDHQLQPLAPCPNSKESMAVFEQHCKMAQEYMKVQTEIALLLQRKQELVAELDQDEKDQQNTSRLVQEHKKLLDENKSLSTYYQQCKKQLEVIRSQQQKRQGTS

[12] = biological target: T3, Mitogen-activated protein kinase 13 (Homo sapiens) (UniProt O15264); test: Inhibition of p38 delta Lys2 labeling site in human A-375 cells at 5 uM by KiNativ Profiling analysis relative to control; format: cell-based
T3 sequence (whole entry): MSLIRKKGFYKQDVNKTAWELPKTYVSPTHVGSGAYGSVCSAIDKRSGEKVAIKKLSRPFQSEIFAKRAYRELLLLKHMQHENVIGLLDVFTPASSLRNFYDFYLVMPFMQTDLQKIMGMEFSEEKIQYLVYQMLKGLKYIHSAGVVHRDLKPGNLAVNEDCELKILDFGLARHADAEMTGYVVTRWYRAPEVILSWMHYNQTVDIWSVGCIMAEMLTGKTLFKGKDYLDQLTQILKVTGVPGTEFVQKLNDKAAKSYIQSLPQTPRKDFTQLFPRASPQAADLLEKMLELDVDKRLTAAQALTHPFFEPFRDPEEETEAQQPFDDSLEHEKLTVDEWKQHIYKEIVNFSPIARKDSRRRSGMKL

[13] = biological target: Tyrosine-protein kinase CSK (Homo sapiens, UniProt P41240); test: Inhibition of CSK ACT labeling site harbouring VSDFGLTKEASSTQDTGKLPVK in human Huh-7 cell lysate at 1 uM by KiNativ Profiling analysis relative to control; format: subcellular
[14] = biological target: Calcium/calmodulin-dependent protein kinase type 1 (Homo sapiens) (UniProt Q14012); test: Inhibition of CAMK1 alpha Lys1 labeling site in human Huh-7 cell lysate at 1 uM by KiNativ Profiling analysis relative to control; format: subcellular
Calcium/calmodulin-dependent protein kinase type 1 (Homo sapiens), sequence (Q14012 whole entry, looked up): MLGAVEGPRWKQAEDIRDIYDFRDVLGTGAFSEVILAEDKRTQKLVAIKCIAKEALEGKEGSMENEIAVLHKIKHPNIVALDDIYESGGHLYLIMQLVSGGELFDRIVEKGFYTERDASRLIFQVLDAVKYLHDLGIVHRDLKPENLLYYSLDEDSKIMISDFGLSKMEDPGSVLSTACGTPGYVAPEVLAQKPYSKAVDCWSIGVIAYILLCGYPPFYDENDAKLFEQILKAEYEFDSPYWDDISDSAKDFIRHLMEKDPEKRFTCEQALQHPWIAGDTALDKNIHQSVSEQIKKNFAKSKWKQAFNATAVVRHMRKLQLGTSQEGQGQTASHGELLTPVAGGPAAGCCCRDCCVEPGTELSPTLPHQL

Ephrin type-B receptor 4, sequence (P54760 whole entry): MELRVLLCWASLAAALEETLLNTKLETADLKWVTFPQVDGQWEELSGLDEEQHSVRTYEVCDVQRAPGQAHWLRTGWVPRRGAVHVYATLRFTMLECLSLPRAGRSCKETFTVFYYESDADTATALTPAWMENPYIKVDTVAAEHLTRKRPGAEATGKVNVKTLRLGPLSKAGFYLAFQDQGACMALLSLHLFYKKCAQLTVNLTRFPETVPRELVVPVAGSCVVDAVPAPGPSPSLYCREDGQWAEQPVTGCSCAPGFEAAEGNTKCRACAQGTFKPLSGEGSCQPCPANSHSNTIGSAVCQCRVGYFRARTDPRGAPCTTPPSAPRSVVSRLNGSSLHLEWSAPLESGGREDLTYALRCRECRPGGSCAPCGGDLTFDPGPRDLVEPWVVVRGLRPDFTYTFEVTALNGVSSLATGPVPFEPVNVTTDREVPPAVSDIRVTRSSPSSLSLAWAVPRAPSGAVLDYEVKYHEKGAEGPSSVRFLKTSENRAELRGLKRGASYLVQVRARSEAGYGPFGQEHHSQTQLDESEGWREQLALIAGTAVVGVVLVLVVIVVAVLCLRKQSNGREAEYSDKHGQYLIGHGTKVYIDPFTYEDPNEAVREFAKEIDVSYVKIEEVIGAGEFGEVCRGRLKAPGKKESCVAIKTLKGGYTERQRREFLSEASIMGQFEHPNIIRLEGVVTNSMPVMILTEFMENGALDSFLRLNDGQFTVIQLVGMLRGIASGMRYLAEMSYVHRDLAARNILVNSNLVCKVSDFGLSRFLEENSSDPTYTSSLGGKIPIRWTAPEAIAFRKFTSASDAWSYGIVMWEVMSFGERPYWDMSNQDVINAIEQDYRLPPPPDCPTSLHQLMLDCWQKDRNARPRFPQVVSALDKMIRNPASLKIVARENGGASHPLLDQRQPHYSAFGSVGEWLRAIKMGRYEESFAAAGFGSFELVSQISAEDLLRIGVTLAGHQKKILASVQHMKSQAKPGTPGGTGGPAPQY
Serine/threonine-protein kinase WNK1 (Homo sapiens), sequence (Q9H4A3 whole entry, looked up): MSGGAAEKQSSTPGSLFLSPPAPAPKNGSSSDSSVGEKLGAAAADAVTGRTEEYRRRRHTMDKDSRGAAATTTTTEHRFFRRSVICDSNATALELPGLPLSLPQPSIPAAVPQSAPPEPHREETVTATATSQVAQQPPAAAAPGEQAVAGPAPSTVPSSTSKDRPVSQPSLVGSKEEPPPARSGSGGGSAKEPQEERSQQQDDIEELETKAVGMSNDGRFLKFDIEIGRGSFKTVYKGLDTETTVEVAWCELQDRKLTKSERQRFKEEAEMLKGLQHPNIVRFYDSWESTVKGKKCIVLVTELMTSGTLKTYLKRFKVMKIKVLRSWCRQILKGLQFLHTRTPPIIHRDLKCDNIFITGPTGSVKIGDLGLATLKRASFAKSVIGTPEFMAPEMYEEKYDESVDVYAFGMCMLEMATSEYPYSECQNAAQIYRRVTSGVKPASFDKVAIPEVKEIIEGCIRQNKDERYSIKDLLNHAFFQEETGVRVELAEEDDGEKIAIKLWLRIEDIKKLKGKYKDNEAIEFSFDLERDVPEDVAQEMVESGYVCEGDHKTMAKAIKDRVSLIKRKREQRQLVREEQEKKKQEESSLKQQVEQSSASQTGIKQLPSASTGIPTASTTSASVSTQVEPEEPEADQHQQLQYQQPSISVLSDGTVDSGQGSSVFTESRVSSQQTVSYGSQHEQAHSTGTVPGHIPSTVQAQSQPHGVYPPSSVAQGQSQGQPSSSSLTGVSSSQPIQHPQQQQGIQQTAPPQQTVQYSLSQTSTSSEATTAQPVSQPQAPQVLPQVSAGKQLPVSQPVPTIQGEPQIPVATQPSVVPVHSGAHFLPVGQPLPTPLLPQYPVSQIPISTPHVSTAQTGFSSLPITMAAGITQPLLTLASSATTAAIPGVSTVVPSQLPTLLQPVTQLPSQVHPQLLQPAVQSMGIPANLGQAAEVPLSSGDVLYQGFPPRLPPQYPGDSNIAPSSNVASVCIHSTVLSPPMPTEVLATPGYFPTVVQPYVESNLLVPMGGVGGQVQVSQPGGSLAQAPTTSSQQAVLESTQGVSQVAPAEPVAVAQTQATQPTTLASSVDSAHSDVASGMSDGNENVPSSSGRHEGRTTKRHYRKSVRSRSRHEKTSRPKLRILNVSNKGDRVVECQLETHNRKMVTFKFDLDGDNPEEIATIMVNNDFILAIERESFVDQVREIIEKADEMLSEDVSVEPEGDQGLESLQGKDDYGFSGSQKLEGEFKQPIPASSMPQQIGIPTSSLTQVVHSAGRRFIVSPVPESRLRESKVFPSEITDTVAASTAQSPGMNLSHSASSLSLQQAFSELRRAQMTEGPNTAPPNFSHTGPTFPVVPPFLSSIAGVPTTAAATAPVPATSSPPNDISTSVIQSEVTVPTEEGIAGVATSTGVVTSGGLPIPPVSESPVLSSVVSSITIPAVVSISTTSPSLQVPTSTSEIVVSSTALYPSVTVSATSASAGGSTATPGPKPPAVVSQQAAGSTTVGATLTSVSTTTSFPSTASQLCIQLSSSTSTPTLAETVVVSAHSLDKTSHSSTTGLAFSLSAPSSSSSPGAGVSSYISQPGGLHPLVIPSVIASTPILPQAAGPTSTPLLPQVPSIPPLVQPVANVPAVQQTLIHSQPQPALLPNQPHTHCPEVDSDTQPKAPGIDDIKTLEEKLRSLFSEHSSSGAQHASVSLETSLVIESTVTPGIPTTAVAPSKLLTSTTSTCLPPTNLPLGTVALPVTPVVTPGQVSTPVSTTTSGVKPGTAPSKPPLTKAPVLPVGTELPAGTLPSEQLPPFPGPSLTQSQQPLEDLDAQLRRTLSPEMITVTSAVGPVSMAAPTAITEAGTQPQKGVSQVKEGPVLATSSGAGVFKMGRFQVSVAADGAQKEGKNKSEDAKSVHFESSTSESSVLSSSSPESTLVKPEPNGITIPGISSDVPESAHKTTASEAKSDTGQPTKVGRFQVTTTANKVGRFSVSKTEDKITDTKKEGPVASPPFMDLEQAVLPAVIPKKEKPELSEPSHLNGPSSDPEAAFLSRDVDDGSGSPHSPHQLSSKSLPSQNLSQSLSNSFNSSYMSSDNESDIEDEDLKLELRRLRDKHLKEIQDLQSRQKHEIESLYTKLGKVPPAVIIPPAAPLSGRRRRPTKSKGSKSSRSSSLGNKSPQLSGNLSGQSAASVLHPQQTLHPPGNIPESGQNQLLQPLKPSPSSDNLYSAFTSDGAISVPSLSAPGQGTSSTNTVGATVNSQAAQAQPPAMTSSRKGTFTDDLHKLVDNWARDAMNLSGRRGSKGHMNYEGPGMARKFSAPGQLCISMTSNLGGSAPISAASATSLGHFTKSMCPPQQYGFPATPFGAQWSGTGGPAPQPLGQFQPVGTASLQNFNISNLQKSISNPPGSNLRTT
Serine/threonine-protein kinase 38-like (Homo sapiens), sequence (Q9Y2H1 2-464 limits assumed): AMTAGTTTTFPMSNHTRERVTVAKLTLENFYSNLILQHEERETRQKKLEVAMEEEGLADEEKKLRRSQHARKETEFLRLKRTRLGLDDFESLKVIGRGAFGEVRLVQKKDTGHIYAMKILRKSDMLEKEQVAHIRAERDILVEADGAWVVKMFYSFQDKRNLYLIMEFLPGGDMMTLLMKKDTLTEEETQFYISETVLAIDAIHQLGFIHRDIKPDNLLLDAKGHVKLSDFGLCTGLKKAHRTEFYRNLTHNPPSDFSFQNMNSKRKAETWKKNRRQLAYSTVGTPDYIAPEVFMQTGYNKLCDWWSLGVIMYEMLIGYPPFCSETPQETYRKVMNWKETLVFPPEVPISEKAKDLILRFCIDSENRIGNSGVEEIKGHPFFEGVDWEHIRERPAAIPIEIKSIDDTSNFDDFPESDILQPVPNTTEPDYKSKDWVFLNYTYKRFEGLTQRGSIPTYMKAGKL
Serine/threonine-protein kinase Nek7 (Homo sapiens), sequence (Q8TDX7 whole entry, looked up): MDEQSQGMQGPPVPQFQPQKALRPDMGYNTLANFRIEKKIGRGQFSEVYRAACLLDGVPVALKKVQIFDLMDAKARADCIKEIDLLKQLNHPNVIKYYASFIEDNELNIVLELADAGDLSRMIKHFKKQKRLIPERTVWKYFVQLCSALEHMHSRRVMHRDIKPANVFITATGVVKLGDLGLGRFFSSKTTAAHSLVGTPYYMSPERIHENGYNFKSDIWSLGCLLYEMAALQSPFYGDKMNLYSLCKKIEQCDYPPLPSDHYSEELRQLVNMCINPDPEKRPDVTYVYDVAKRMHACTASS
Tyrosine-protein kinase CSK, sequence (P41240 2-450 limits assumed): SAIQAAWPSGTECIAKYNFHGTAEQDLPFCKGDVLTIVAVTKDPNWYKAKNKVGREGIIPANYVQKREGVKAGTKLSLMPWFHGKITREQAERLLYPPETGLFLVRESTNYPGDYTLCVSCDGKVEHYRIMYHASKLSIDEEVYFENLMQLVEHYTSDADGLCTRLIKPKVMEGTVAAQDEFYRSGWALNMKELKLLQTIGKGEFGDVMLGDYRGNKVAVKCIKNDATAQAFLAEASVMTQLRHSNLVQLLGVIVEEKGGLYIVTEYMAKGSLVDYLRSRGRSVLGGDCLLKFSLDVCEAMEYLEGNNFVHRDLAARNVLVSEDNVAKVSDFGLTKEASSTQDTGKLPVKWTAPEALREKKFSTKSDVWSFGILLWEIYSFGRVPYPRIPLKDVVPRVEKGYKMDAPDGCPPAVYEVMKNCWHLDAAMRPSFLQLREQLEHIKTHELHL

Row | SMILES | inhibition [1] [%] | inhibition [2] [%] | inhibition [3] [%] | IC50 (Ephrin type-B receptor 4) [nM] | inhibition [4] [%] | inhibition [5] [%] | inhibition [6] [%] | inhibition [7] [%] | inhibition [8] [%] | inhibition [9] [%] | inhibition [10] [%] | inhibition [11] [%] | inhibition [12] [%] | inhibition [13] [%] | inhibition [14] [%]
1 | CCN1CCN(Cc2ccc(NC(=O)c3ccc(C)c(/C=C/c4cnc5[nH]ccc5c4OC)c3)cc2C(F)(F)F)CC1 | 10.7 | 17.1 | 4.4 | 54 | 11.5 | -8.3 | -5.6 | 10.7 | 7.1 | -0.9 | 76.9 | 71.8 | 52.7 | – | –
2 | CCN1CCN(Cc2ccc(NC(=O)c3ccc(C)c(Oc4ccnc5[nH]ccc45)c3)cc2C(F)(F)F)CC1 | 15.4 | 13.4 | 15.4 | 999 | 5.1 | -9.4 | 19.1 | 7.8 | -3.5 | 5.4 | 90.3 | 88.7 | > 94 | – | –
3 | CNc1cc(Oc2cc(C(=O)Nc3cc(-n4cnc(C)c4)cc(C(F)(F)F)c3)ccc2C)ncn1 | – | – | – | – | – | – | – | – | – | – | – | – | – | 0.3 | 5
4 | CNc1cc(Oc2cc(C(=O)Nc3cc(N4CCN(C)CC4)cc(C(F)(F)F)c3)ccc2C)ncn1 | – | – | – | – | – | – | – | – | – | – | – | – | – | 7.9 | 8.8
